Compound activity (PubChem BioAssay)
In the library only some 2.1% were active in any assay of this set; here they are far more common.
PP5 primary: PP5 phosphatase inhibitors, primary screen, biochemical, fluorescence | Serine/threonine-protein phosphatase 5 (Homo sapiens), P53041 | purified PP5c, OMFP substrate fluorescence | inhibition, % at 6.7 µM | actives 0.18% (n = 320,000);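 active = inhibition above the campaign's mean inhibition across all tested compounds plus 3 SD, cut at about 9.5% in these data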;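 also: 0% = DMSO only and 100% = 100 µM cantharidin control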
TDP2 inh: human TDP2 enzyme inhibitors, primary screen, biochemical, epi absorbance, recombinant enzyme; Tyrosyl-DNA phosphodiesterase 2 (Homo sapiens), O95551; T5PNP hydrolysis, p-nitrophenol absorbance 415 nm; inhibition, % at 12.8 µM; actives 0.34% (n = 370,000); AID 720702, 2013;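 active = inhibition above the mean of all tested compounds plus 3 SD, set per campaign, cut at about 25% in these data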;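 also: 0% = DMSO with enzyme and 100% = buffer with substrate but no TDP2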
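System: recombinant human TDP2 / Amount: 120 nM TDP2 per well / Also added: 5 mM T5PNP chromogenic substrate / Doses: 12.8 µM single point, 1% DMSO / Incubation: 2 h at 37 °C / Detection: p-Nitrophenol epi absorbance / Evaluation: % inhibition relative to enzyme-containing and enzyme-free wells / Repeats: singlicate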
GSTO1 inh: inhibitors of recombinant GSTO1, primary screen, counter-screen for RBBP9 inhibitor project, biochemical, fluorescence polarization. Glutathione S-transferase omega-1 (Homo sapiens), P78417. activity-based probe fluorescence polarization. inhibition, % at 5.96 µM. actives 1.1% (n = 300,000). AID 1974, 2009;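 active = inhibition above the campaign mean inhibition plus 3 SD, cut at about 35% in these data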;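 also: 0% = GSTO1-1 with DMSO and 100% = wells lacking GSTO1-1 enzyme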
Target sequence (P78417 whole entry, looked up): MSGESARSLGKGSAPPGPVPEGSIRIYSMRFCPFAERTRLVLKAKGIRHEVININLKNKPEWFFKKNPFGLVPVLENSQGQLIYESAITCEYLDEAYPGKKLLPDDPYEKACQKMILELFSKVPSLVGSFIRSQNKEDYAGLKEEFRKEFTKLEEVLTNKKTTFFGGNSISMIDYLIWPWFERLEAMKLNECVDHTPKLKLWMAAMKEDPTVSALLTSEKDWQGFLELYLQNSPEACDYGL
PP1 counter: PP1-alpha phosphatase inhibitors, primary screen, counter-screen for PP5 inhibitor project, biochemical, fluorescence, OMFP substrate, single point. Serine/threonine-protein phosphatase PP1-alpha catalytic subunit (Homo sapiens), P62136. purified PP1alpha. inhibition, % at 6.7 µM. actives 0.9% (n = 320,000);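 active = inhibition above the mean inhibition of all tested compounds plus 3 SD, computed separately for each screening campaign, cut at about 15% in these data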
Target sequence (P62136 whole entry, looked up): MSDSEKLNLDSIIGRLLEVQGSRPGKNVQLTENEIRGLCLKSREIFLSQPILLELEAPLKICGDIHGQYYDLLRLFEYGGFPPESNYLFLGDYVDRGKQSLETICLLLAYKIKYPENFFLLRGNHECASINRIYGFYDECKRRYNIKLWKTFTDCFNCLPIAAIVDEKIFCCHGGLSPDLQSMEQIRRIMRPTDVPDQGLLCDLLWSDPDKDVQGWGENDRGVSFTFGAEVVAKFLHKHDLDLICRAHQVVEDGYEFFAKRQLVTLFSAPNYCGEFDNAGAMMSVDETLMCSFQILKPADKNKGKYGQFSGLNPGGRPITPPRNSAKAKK
Apaf1 inhib: inhibitors of human Apaf-1 apoptosome, primary screen, biochemical, DEVD-Rh110 fluorescence, uHTS | Apoptotic protease-activating factor 1 (Homo sapiens), O14727 | reconstituted apoptosome caspase-3 activity | inhibition, % at 20 µM | actives 0.71% (n = 330,000) | AID 489030, 2010; active = inhibition of at least 40% at 20 µM;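 also: plate controls were DMSO wells for no effect and DEVD-CHO caspase inhibitor wells for full effect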
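Material: cell-free apoptosome with Apaf-1, procaspase-3 and caspase-9; Buffer or medium: Hepes pH 7.5 with detergent and BSA; Reagent: cytochrome c trigger plus (Z-DEVD)2-Rh110 caspase-3 substrate; Times: compound with Apaf-1, dATP, procaspase-3 30 min, then 50 min reaction, room temperature; Technique: Rh110 fluorescence intensity.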
PP1 confirm: PP1 phosphatase inhibitors, confirmation, biochemical, fluorescence, OMFP substrate, triplicate; actives 52% (n = 1,900); inhibition, % at 6.7 µM; purified PP1alpha; shares compounds with PP1 counter;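 active = mean PP1 inhibition above a set limit taken from the earlier primary screen, cut at about 15% in these data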
PP5 inh counter: PP5 phosphatase inhibition by PP1 hits, confirmation, counter-screen for PP1 inhibitor project, biochemical, fluorescence, triplicate. shares compounds with PP1 counter. actives 4% (n = 1,900). AID 2360, 2010. purified PP5c, OMFP fluorescence. inhibition, % at 6.7 µM;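 active = mean PP5 inhibition over triplicate wells above about 9.5% taken from the earlier PP1 screen, limit read from the data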
* hit, by the source's call; . = no result given.

SMILES | PP5 primary | TDP2 inh | GSTO1 inh | PP1 counter | Apaf1 inhib | PP1 confirm | PP5 inh counter
Cc1ccc(-c2cc(NC(=O)Cc3c(C)[nH]c4ccccc34)ccc2Nc2cccnc2)cc1 | . | 0 | . | . | . | . | .
CN(Cc1ccccc1)C(=O)OCc1cn(Cc2cccc(Cl)c2)nn1 | . | -3 | . | . | . | . | .
CCC1(c2ccccc2)NC(=O)N(CC(=O)Nc2cc(S(=O)(=O)N3CCCCC3)ccc2OC(C)C)C1=O (centres undefined) | 0 | -12 | -10 | 18* | 28 | 2 | 4
O=c1[nH]c(NCCO)nc2c1C1(CCCCC1)Cc1ccccc1-2 | 1 | 0 | 0 | 19* | 21 | 2 | 0
O=C(N/N=C/c1cc([N+](=O)[O-])ccc1O)c1cccc(N2CCCC2=O)c1 | 3 | -6 | -4 | 25* | 2 | 21* | -5
c1ccc(-c2c(-c3ccccc3)n(Cc3ccco3)c3ncnc(NCCCn4ccnc4)c23)cc1 | 4 | -8 | 11 | 24* | 42* | 15 | 3
Cc1cccc(NC(=O)/C(=C/c2cccc([N+](=O)[O-])c2)NC(=O)c2cccs2)c1 | -1 | 4 | 8 | 18* | 5 | 13 | 0
Cn1c(=O)c(C(=O)CN2CCc3ccccc32)c(N)n(Cc2ccccc2)c1=O | 2 | 0 | -4 | 22* | 1 | -2 | -1
Cn1c(SCC(=O)c2ccc3c(c2)Cc2ccccc2-3)nnc1-c1ccccc1 | 3 | -12 | 9 | 26* | 20 | 32* | -1
COC(=O)[C@]12C=CCN1[C@@H](c1ccc(C(F)(F)F)cc1)c1c(c3ccccc3n1S(=O)(=O)c1ccc(C)cc1)C2 | . | 2 | . | . | . | . | .
COc1ccc(/C=N/NC(=O)c2ccc(NC(C)=O)cc2)cc1COc1ccc(F)cc1F | 1 | 0 | -9 | 22* | 6 | 12 | -2
NC(=O)N=Nc1c(O)[nH]c2ccc([N+](=O)[O-])cc12 | 0 | -1 | -1 | -1 | -6 | . | .
CN(c1ccc(NC(=O)CCc2cn(Cc3ccc(Br)cc3)c3ccccc23)cc1)c1ccccn1 | . | -1 | . | . | . | . | .
COC(=O)[C@]12CCCCC=C1N(Cc1ccc(OC)cc1)C(=O)[C@@H]2CC(=O)N1CCSCC1 | . | -7 | . | . | . | . | .
CC(=O)N1CCN(c2cc(-c3ccco3)nc3cc(-c4ccccc4)nn23)CC1 | . | 4 | . | . | . | . | .
O=C(COC(=O)CNC(=O)c1ccccc1)NCCc1ccccc1 | -4 | 4 | 1 | 3 | -3 | . | .
O=S(=O)(Nc1cccc(-c2ccc(N3CCCCCC3)nn2)c1)c1cccc(F)c1 | 1 | -8 | -6 | 18* | 22 | 4 | 1
COc1ccc(NC(=O)c2cc(-c3ccco3)nc3ccccc23)cc1S(=O)(=O)N1CCOCC1 | 2 | -8 | 13 | 45* | 15 | 9 | -4
CCOc1ccc(C(=O)Nc2nnc(NC(=S)Nc3ccccc3)s2)cc1 | 1 | -19 | -2 | 19* | -21 | 33* | 4
COc1ccc(NS(=O)(=O)c2ccc(N/N=C(\C)c3ccncc3)c([N+](=O)[O-])c2)cc1 | 4 | -4 | -55 | 24* | 17 | 16* | 6
COC(=O)C1CN(CC(C)C)CCS(=O)(=O)N1Cc1cccc(Cl)c1 (centres undefined) | . | 2 | . | . | . | . | .
CC1CCCN(S(=O)(=O)c2ccc(C(=O)Nc3nnc(C4CC4)o3)cc2)C1 (centres undefined) | 6 | 12 | 12 | 26* | -1 | 16* | -2
O=C(NC1CCCCN(Cc2ccc(Cl)cc2)C1=O)c1ccc(COc2ccccc2)cc1 (centres undefined) | . | -1 | . | . | . | . | .
O=C(Nc1ccccc1C(=O)O)c1cccc(S(=O)(=O)Nc2ccc(Br)cc2)c1 | 2 | 18 | -23 | 18* | 6 | 10 | 0
CCc1nnc(NC(=O)c2ccc(S(=O)(=O)N(CC(C)C)CC(C)C)cc2)o1 | 1 | -8 | -23 | 25* | 4 | 30* | -2
SMILES | PP5 primary | TDP2 inh | GSTO1 inh | PP1 counter | Apaf1 inhib | PP1 confirm | PP5 inh counter
CC(=O)Oc1ccc(C(=O)O)cc1OC(C)=O | 2 | 6 | 16 | -1 | -7 | . | .
COc1ccc(NC(=O)c2ccc(Br)o2)cc1 | 1 | 5 | 4 | 0 | -8 | . | .
COc1ccc(NC(=S)NC(NC(=O)c2cccc(Cl)c2)C(Cl)(Cl)Cl)c([N+](=O)[O-])c1 (centres undefined) | 4 | 0 | -66 | 18* | 10 | 6 | 1
COc1cccc(/C=N/Nc2cc(Cl)nc(C)n2)c1O | 5 | 10 | 28 | 5 | 5 | . | .
O=C(c1cccs1)n1ccc2ccc(-c3ccc4ccn(C(=O)c5cccs5)c4c3)cc21 | . | 3 | . | . | . | . | .
CCc1ccc2nc(NC(=O)Cn3cnc4ccccc4c3=O)sc2c1 | 2 | -6 | -5 | 26* | -10 | 29* | -3
CN(Cc1ccccc1)c1nc(CN2CCOCC2)nc2scc(-c3ccccc3)c12 | 3 | -3 | -3 | 2 | 16 | . | .
COc1ccc(/C=C/C(=O)NC(=S)Nc2ccc(S(=O)(=O)N=C(N)N)cc2)cc1OC | 1 | 11 | -13 | 20* | -37 | 23* | -2
Cc1cccc(-c2nnc(NC(=O)c3ccc(N4C(=O)CCC4=O)cc3)s2)c1 | 5 | -4 | -9 | 19* | 9 | 12 | 0
CCCCN(C(=O)c1cccc(N2C(=O)c3ccccc3C2=O)c1)c1c(N)n(CC(C)C)c(=O)[nH]c1=O | 1 | 1 | . | -6 | 5 | . | .
CC(=O)Cc1nsc(NC(=O)c2ccc(Br)o2)n1 | 1 | 8 | -5 | -3 | -35 | . | .
O=C(Nc1ccc(Oc2ccc3c(c2)C(=O)N(c2ccc(O)cc2)C3=O)cc1)c1cccs1 | -2 | 2 | -29 | 22* | -9 | 10 | -5
CC(C)CC(=O)N1CCc2cc(S(=O)(=O)N(C)Cc3ccco3)ccc21 | . | -2 | . | . | . | . | .
N=c1c2c(-c3ccccc3)c(-c3ccccc3)n(Cc3ccco3)c2ncn1Cc1ccccc1 | 1 | 2 | -11 | 28* | 27 | 1 | -1
COCc1cc(N2CCN(C(=O)OC(C)(C)C)C[C@@H]2C)ccc1Br | . | 0 | . | . | . | . | .
